Reference: ChEMBL document CHEMBL3817787, “Lead Optimization of 2-Phenylindolylglyoxylyldipeptide Murine Double Minute (MDM)2/Translocator Protein (TSPO) Dual Inhibitors for the Treatment of Gliomas” (J Med Chem, 2016)
pIC50, pKi: −log10 of the molar value. Active and inactive are the calls of the source. No cut-off for these calls is given here.

Experiments:
[1] = molecular target: Translocator protein (Rattus norvegicus) (UniProt P16257); assay: (§1) Displacement of [3H]PK11195 from TSPO in rat kidney mitochondrial membrane after 90 mins by liquid scintillation counting method; assay type: cell membranes
Outline: (§2)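 TSPO binding by radioligand displacement of the TSPO-selective [3H]PK11195 across a concentration range; Ki derived.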

Translocator protein = Translocator protein (Rattus norvegicus, UniProt P16257); assay: as §1; assay type: cell membranes; outline: as §2
[2] = Antiproliferative activity against human MSC at 10 uM after 48 hrs by MTS assay
Outline: (§3)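 Non-tumoural human mesenchymal stem cells exposed to 100 nM-10 µM for 48 h; viability read by MTS assay.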

[3] = Antiproliferative activity against human U87MG cells expressing wild type p53 after 48 hrs by MTS assay; settings: U-87 MG
[4] = Antiproliferative activity against human U343MG cells expressing wild type p53 after 48 hrs by MTS assay; settings: U-343MG
T98G = assay: Growth inhibition of human T98G cells expressing p53 mutant after 48 hrs by MTS assay relative to control; assay type: functional
Outline: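 Wild-type p53 U87MG and U343MG cells and mutant-p53 T98G cells were treated with a range of compound concentrations, using the same protocol for each line. Viability was read by MTS assay, and the 48 h treatment with 100 nM–10 µM is stated for U87MG. Results are given as percent inhibition or viable cells versus control, with IC50 taken from concentration–response curves.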

Homo sapiens = organism: Homo sapiens; assay: Growth inhibition of human U87MG-derived CSC at 100 uM after 7 days by MTS assay relative to control; assay type: functional
Outline: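 Glioma CSC viability measured after 24 h and after prolonged (seven-day) exposure, at concentrations up to 100 µM; CSC depletion expressed versus control.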

[5] = Antiproliferative activity against human MSC at 0.01 to 10 uM after 48 hrs by MTS assay; settings: in the assay text read “0.1 to 10 uM” for “0.01 to 10 uM”; outline: as §3
[6] = Growth inhibition of human U87MG cells at 50 uM after 72 hrs by MTS assay relative to control; assay type: functional, U-87MG ATCC; settings: U-87 MG, read-out: GI
Outline: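 U87MG cells were exposed to temozolomide (50 µM) alone or combined with 100 nM dual inhibitor for at least 72 h. Viability was measured and expressed as reduction relative to untreated control.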

Chain of Translocator protein (Rattus norvegicus) (P16257 whole entry, looked up): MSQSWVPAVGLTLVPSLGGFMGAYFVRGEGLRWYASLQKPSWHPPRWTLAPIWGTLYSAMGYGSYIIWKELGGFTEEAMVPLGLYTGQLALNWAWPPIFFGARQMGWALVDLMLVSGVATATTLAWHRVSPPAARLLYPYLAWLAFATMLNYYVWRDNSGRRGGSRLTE
Chain of Translocator protein (P16257 whole entry, looked up): as above

Compound	inhibition [1]	pKi (Translocator protein)	Activity [2]	pIC50 [3]	pIC50 [4]	growth inhibition (GI) (T98G)	growth inhibition (GI) (Homo sapiens)	Activity [5]	inhibition of growth at 50 µM [6]
CCOC(=O)[C@H](Cc1ccccc1)NC(=O)[C@H](CC(C)C)NC(=O)C(=O)c1c(-c2ccccc2)[nH]c2ccccc12	Dose-dependent effect	6.37	Toxic	5.59	5.68	inactive	65%	Non-toxic	–
Cn1nnc2c(C(N)=O)ncn2c1=O [TEMOZOLOMIDE]	–	–	–	–	–	–	–	–	55%
COc1ccc(C2=NC(c3ccc(Cl)cc3)C(c3ccc(Cl)cc3)N2C(=O)N2CCNC(=O)C2)c(OC(C)C)c1 (centres undefined)	–	–	–	5.19	4.90	inactive	45%	–	–
COC(=O)[C@H](CC(C)C)NC(=O)[C@@H](NC(=O)C(=O)c1c(-c2ccccc2)[nH]c2ccccc12)C(C)C	Dose-dependent effect	6.44	–	–	–	–	–	–	–

Now from value to compound, other results behind:

inhibition [1]	pKi (Translocator protein)	Compound	Activity [2]	pIC50 [3]	pIC50 [4]	growth inhibition (GI) (T98G)	growth inhibition (GI) (Homo sapiens)	Activity [5]	inhibition of growth at 50 µM [6]
Dose-dependent effect	6.11	CC[C@H](C)[C@H](NC(=O)[C@@H](NC(=O)C(=O)c1c(-c2ccccc2)[nH]c2ccccc12)C(C)C)C(=O)OC	–	–	–	–	–	–	–
Dose-dependent effect	6.00	CC[C@H](C)[C@H](NC(=O)C(=O)c1c(-c2ccccc2)[nH]c2ccccc12)C(=O)N[C@H](C(=O)OC)[C@@H](C)CC	–	–	–	–	–	–	–
